The results in this text go back to ChEMBL document CHEMBL3872284, “Hydrazone Linker as a Useful Tool for Preparing Chimeric Peptide/Nonpeptide Bifunctional Compounds” (ACS Med Chem Lett, 2017).

In experiment [1] the test system is Rattus norvegicus. Nature of the experiment: Analgesic activity in Wistar rat assessed as increase in thermal stimulus-induced tail-flick latency at 12 nmol/kg administered intrathecally measured up to 60 mins. In kind it is functional. The essentials:
(§1)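 Intrathecal injection followed by tail-flick testing at 5 to 120 min post-injection. Responses expressed as % maximal possible effect (%MPE). Doses given in nmol/kg. n=6–8 animals per group, with a morphine group and statistics versus morphine.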
On the technique in general: In hot-plate and tail-flick tests a longer latency is read as antinociception.

For experiment [2], the system named is Mus musculus. Nature of the experiment: Analgesic activity in C57BL6 mouse assessed as increase in thermal stimulus-induced paw withdrawal latency at 48 umol/kg, iv measured after 30 mins by plantar test. In kind it is functional, organism-based. The essentials:
(§2)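 Heat-induced paw withdrawal (plantar test) after intravenous dosing. Readings taken over a time course to 120 min post-injection and expressed as % maximal possible effect (%MPE). n=6–8 animals per group, with morphine-treated animals as comparator and significance testing versus morphine.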

In experiment [3] the target is T1, Mu-type opioid receptor (Rattus norvegicus, UniProt P33535). Description: Displacement of [3H]DAMGO from MOR in Sprague-Dawley rat brain homogenate measured after 180 mins by scintillation counting analysis. The class given is tissue-based. On the technique in general: Loss of bound radioactivity is the signal in a displacement assay; it reports binding, not function.
T1 sequence (P33535 whole entry): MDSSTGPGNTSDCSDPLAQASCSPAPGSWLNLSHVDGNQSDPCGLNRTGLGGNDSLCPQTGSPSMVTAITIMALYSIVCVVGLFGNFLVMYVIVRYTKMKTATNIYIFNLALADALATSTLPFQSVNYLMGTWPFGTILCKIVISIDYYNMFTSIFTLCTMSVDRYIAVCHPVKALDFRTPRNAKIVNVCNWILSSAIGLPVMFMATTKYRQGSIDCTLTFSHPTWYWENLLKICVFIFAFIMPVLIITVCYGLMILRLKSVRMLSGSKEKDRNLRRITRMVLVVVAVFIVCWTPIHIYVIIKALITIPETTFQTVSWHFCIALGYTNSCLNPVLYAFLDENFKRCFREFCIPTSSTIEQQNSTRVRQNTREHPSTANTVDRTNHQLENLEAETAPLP

Experiment [4] has as its target T2, Delta-type opioid receptor (Rattus norvegicus, UniProt P33533). Description: Displacement of [3H]DELT2 from DOR in Sprague-Dawley rat brain homogenate measured after 180 mins by scintillation counting analysis. In kind it is tissue-based.
Experiment [5] concerns Rattus norvegicus. Nature of the experiment: Analgesic activity in Wistar rat assessed as effect on thermal stimulus-induced tail-flick latency at 2 nmol/kg administered intrathecally measured after 15 mins relative to control. The class given is functional. The essentials: as §1
The target of experiment [6] is T1, Mu-type opioid receptor. Nature of the experiment: Displacement of [3H]DAMGO from MOR in rat brain homogenate measured after 60 mins by microbeta scintillation counting analysis. The class given is tissue-based.
Experiment [7] deals with Mus musculus. Nature of the experiment: Analgesic activity in C57BL6 mouse assessed as effect on thermal stimulus-induced paw withdrawal latency at 80 umol/kg, iv measured after 30 mins by plantar test relative to control. In kind it is functional. In short, it runs like this: as §2
Experiment [8] concerns Mus musculus. Description: Analgesic activity in C57BL6 mouse assessed as effect on thermal stimulus-induced tail-flick latency at 80 umol/kg, iv measured after 60 mins relative to control. In kind it is functional. In short, it runs like this: (§3)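 Tail-flick test after intravenous injection. Latencies recorded at time points from 5 to 120 min post-dose and converted to % maximal possible effect (%MPE). Groups of n=6–8 animals, compared against a morphine-treated group.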

A further experiment concerns the target Substance-P receptor (Rattus norvegicus, UniProt P14600). Description: Displacement of [Leu-3,4,5-3H(N)]-Substance P from NK1 receptor in rat brain homogenate measured after 60 mins by microbeta scintillation counting analysis. In kind it is tissue-based.
Experiment [9] has as its target T2, Delta-type opioid receptor. Nature of the experiment: Displacement of [3H]DELT2 from DOR in rat brain homogenate measured after 60 mins by microbeta scintillation counting analysis. In kind it is tissue-based.
Experiment [10] deals with Mus musculus. Nature of the experiment: Analgesic activity in C57BL6 mouse assessed as effect on thermal stimulus-induced tail-flick latency at 20 to 80 umol/kg, iv measured after 5 mins. The class given is functional. In short, it runs like this:
as §3

Experiment [11] relates to Mus musculus. Description: Analgesic activity in C57BL6 mouse assessed as effect on thermal stimulus-induced tail-flick latency at 80 umol/kg, iv measured after 120 mins relative to control. The class given is functional. In short, it runs like this:
as §3

For experiment [12], the system named is Mus musculus. Description: Analgesic activity in C57BL6 mouse assessed as effect on thermal stimulus-induced tail-flick latency at 80 umol/kg, iv measured up to 30 mins relative to control. In kind it is functional. In short, it runs like this:
as §3

pIC50: −log10 of the molar value. Active and inactive are the calls of the source. No cut-off for these calls is given here.

T2 sequence (P33533 whole entry): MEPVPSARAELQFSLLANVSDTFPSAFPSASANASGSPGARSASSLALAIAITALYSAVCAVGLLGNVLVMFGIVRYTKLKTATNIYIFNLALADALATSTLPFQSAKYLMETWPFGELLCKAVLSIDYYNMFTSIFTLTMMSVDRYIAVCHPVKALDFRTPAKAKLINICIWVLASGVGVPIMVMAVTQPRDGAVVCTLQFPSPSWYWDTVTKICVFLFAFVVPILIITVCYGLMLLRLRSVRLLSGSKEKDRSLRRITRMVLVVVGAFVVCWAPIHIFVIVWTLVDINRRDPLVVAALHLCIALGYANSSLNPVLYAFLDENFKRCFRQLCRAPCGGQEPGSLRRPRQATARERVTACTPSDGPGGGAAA
Chain of Substance-P receptor (P14600 whole entry): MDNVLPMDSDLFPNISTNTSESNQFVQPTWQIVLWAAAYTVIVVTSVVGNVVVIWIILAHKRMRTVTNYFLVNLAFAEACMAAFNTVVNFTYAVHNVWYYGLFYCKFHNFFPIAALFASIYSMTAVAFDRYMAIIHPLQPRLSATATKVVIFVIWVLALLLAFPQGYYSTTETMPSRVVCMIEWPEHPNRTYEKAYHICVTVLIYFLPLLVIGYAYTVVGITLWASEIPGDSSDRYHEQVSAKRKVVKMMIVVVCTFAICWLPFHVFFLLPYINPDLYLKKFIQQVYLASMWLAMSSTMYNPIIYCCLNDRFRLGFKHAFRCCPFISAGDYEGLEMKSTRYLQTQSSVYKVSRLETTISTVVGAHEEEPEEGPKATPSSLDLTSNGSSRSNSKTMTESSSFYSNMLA

In the case of `CN1CC[C@]23c4c5ccc(O)c4O[C@H]2[C@@H](O)C=C[C@H]3[C@H]1C5`, the result with Rattus norvegicus [1] and in the experiment with Mus musculus [2] was Active.

The pIC50 is −log10 of the IC50, conventionally taken in molar units. Higher therefore signals a low IC50. On to `C[C@@H](NC(=O)[C@@H](N)Cc1ccc(O)cc1)C(=O)NCC(=O)N[C@@H](Cc1ccccc1)C(=O)NN`, for which the pIC50 on Mu-type opioid receptor [3] was 8.33; in [4] it was 6.64.

Take `C[C@@H](NC(=O)[C@@H](N)Cc1ccc(O)cc1)C(=O)NCC(=O)N[C@@H](Cc1ccccc1)C(=O)N/N=C/c1cc(C(F)(F)F)cc(C(F)(F)F)c1.O=C(O)C(F)(F)F`: the MPE in the experiment with Rattus norvegicus [5] was 80.31%; with Mus musculus [7] it was 75.41%; with Mus musculus [8], 69.84%; in the experiment with Mus musculus [10] it was 84.81%; in the experiment on Mus musculus [11], 16.84%; with Mus musculus [12], 94.26%. For the same compound, the pIC50 at Mu-type opioid receptor [6] is 7.90; on Substance-P receptor it was 8.37; in experiment [9], 7.13.

For the compound `C[C@@H](NC(=O)[C@@H](N)Cc1ccc(O)cc1)C(=O)NCC(=O)N[C@@H](Cc1ccccc1)C(=O)NNC(=O)[C@@H](N)Cc1ccccc1`, the pIC50 at Mu-type opioid receptor [3] was 9.13; in [4] it was 7.82.
